Screening results as filed in PubChem.
S100A4 inh HTS = blocks human S100A4 binding to myosin IIA peptide; P26447; S100A4/TAMRA-MyoIIA peptide fluorescence polarization; inhibition, % at 10.7 µM; 360,000 tested, 0.14% active; AID 652163;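 active = mean inhibition of at least 70% across replicates, with every replicate also reaching that level; inconclusive = mean inhibition reaches 70% but some replicates fall short; inactive = mean inhibition below 70%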
Target sequence (P26447 whole entry, looked up): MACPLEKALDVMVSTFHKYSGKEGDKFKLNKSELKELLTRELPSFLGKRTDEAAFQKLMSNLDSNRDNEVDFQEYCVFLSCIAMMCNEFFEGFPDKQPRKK
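assay system = human S100A4 monomer with TAMRA-labelled myosin IIA peptide | also added = labelled myosin peptide probe, 5 nM | incubation = 5 min between mix addition and reading | control set = DMSO and TFP controls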
CAL PDZ FP-1 = inhibitors of human CAL PDZ peptide binding | purified CAL PDZ, TMR-peptide fluorescence polarization, 1 h | inhibition, % at 24.9 µM | 300,000 tested, 0.92% active;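 active = mean inhibition of at least 30% with at least half of replicates also reaching 30%; inconclusive = no clear call, values can overlap the other calls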;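 note: 0% = DMSO neutral control and 100% = excess unlabeled competitor peptide PRC23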
DENV2 CPE rescue = inhibitors of DENV2 cytopathic effect | DENV2-infected cells, cytopathic effect rescue, plate reader | CPE inhibition, % at 9.99 µM | 350,000 tested, 1.7% active | AID 651640; in the data active = CPE inhibition above about 20%, passing the limit was not always enough; inconclusive = no clear call, values can overlap the other calls; tested in BHK-21 cells;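 note: 0% = median of neutral control wells and 100% = median of positive control wells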
SIRT5 inh = inhibitors of human sirtuin-5 desuccinylase; 330,000 tested, 1.1% active; Q9NXA8; Purified SirT5, succinyl-peptide AMC, trypsin-coupled fluorescence; inhibition, % at 15 µM; in the data active = inhibition above about 15%; inconclusive = no clear call, values can overlap the other calls
Target sequence (Q9NXA8 whole entry, looked up): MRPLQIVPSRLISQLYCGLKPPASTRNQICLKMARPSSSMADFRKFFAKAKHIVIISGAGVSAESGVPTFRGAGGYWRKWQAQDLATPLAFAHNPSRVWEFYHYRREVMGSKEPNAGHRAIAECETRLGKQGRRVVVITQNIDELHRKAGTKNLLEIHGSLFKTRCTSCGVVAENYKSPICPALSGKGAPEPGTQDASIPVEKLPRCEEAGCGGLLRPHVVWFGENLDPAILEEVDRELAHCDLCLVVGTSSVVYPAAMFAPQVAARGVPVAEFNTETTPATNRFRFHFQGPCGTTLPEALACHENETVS
ERAP1 HTS inh = blocks human ERAP1 aminopeptidase activity; inhibition, % at 10.7 µM; AID 652197; recombinant ERAP1, Leu-AMC fluorescence, 60 min; 340,000 tested, 0.15% active; Q9NZ08;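 active = mean replicate inhibition of at least 30%, or all replicates individually reaching that 30% level; inactive = mean below 30% and not every replicate reaching it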;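 note: 0% = neutral control wells and 100% = L-leucinethiol positive control wells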
CAL PDZ FP-2 = blocks peptide binding to human CAL PDZ domain; Q9HD26; purified CAL PDZ, TMR-peptide fluorescence polarization, 1 h; inhibition, % at 20 µM; 330,000 tested, 0.02% active;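 active = highest replicate inhibition of at least 40%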;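 note: plate controls were DMSO neutral control wells for no effect and unlabeled competitor peptide control wells for full effect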
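Test system: tagged CAL PDZ domain / Buffer or medium: sodium phosphate/NaCl buffer pH 7.4 with TCEP, IgG, Thesit / Reagent: TMR-labelled reporter peptide T*-PRC34 bound in PDZ groove / Compound dosing: single point, 20 µM / Schedule: 1 h incubation at room temperature before polarization reading / Technique: fluorescence polarization (mP) / Benchmarks: unlabelled peptide, DMSO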
* hit, by the source's call. Sampled rows, rich in hits. Any-hit rate of the full collection: about 2.9%.

What do the screens show for `Cc1cc(OC(C)C(=O)NCc2ccncc2)c2c3c(c(=O)oc2c1)CCC3` (configuration not stated)?
S100A4 inh HTS: 2; CAL PDZ FP-1: 31*; DENV2 CPE rescue: 17; SIRT5 inh: -1; ERAP1 HTS inh: -1; CAL PDZ FP-2: -1

What do the screens show for `Cc1ccc(/C=C2\C(=O)NC(=O)N(Cc3ccccc3Cl)C2=O)o1`?
S100A4 inh HTS: -88; CAL PDZ FP-1: -3; DENV2 CPE rescue: 0; SIRT5 inh: -3; ERAP1 HTS inh: 50*; CAL PDZ FP-2: -3

How did O=C(O)[C@H]1[C@H](CO)[C@H]2Cn3c(ccc(-c4ccc(F)cc4)c3=O)[C@@H]1N2CC1CCCCC1 do in these assays?
S100A4 inh HTS: 0; DENV2 CPE rescue: 1; SIRT5 inh: 2; ERAP1 HTS inh: 2

What do the screens show for `CCOP(=O)(OCC)C(O)c1ccc(N(C)C)cc1` (configuration not stated)?
S100A4 inh HTS: -4; CAL PDZ FP-1: 30*; DENV2 CPE rescue: -1; CAL PDZ FP-2: -1

Results for CCOP(=O)(OCC)C(O)c1ccc(Br)cc1 (configuration not stated) ?
CAL PDZ FP-1: -4; CAL PDZ FP-2: 0

What do the screens show for `C[n+]1c2ccccc2nc2ccc(NCCO)cc21`?
S100A4 inh HTS: 192*; CAL PDZ FP-1: 8; DENV2 CPE rescue: 0; SIRT5 inh: 1; ERAP1 HTS inh: 6; CAL PDZ FP-2: 7

How did COc1ccc(CCNCc2cccn2C)cc1OC do in these assays?
S100A4 inh HTS: 0; DENV2 CPE rescue: 69*; SIRT5 inh: 0; ERAP1 HTS inh: 4; CAL PDZ FP-2: -1

Results for COC(=O)[C@H]1[C@H](CO)[C@H]2Cn3c(ccc(/C=C/c4ccccc4)c3=O)[C@@H]1N2C(=O)C1CC1 ?
S100A4 inh HTS: 0; DENV2 CPE rescue: -11; SIRT5 inh: -114; ERAP1 HTS inh: 0

How did c1cncc(-c2ccc(C3[C@H]4CNC[C@@H]3N4CC3CC3)cc2)c1 (some centres not stated) do in these assays?
DENV2 CPE rescue: 2

What do the screens show for `O=C(Cc1ccccn1)N1CC2(C1)[C@H](c1ccccc1)[C@@H](CO)N2Cc1ccccn1`?
S100A4 inh HTS: 22; DENV2 CPE rescue: 1; SIRT5 inh: 2; ERAP1 HTS inh: -2

How did CCCCOC(=O)c1ccccc1C(=O)OCCCC do in these assays?
S100A4 inh HTS: 0; CAL PDZ FP-1: 42*; DENV2 CPE rescue: inconclusive; SIRT5 inh: -2; ERAP1 HTS inh: 1; CAL PDZ FP-2: 0

How did C[C@@H]1CC2C3CC=C4C[C@@H](O)CC[C@]4(C)C3CC[C@]2(C)[C@H]1O (some centres not stated) do in these assays?
S100A4 inh HTS: -2; CAL PDZ FP-1: -2; DENV2 CPE rescue: 4; SIRT5 inh: -4; ERAP1 HTS inh: 2; CAL PDZ FP-2: -1

Results for O=C1CNC[C@@H]2[C@@H](c3ccc(Br)cc3)[C@@H](CO)N12 ?
S100A4 inh HTS: 4; DENV2 CPE rescue: -10; SIRT5 inh: -4; ERAP1 HTS inh: -2

Results for COc1ccc(F)cc1C(=O)C1CCCN(Cc2cnc(C)s2)C1 (configuration not stated) ?
S100A4 inh HTS: 1; CAL PDZ FP-1: 3; DENV2 CPE rescue: -9; SIRT5 inh: -1; ERAP1 HTS inh: 1; CAL PDZ FP-2: 0

How did COc1ccc(-n2c(-c3ccccc3Br)nc3ccccc3c2=O)cc1 do in these assays?
S100A4 inh HTS: 8; CAL PDZ FP-1: 3; DENV2 CPE rescue: -8; SIRT5 inh: 35*; ERAP1 HTS inh: -3; CAL PDZ FP-2: -2

How did CNc1ccc2oc(C[C@H]3O[C@@]4(CC[C@H]3C)O[C@H]([C@H](C)C(=O)c3ccc[nH]3)[C@H](C)C[C@H]4C)nc2c1C(=O)O do in these assays?
S100A4 inh HTS: 3; CAL PDZ FP-1: 5; DENV2 CPE rescue: 43*; SIRT5 inh: 0; ERAP1 HTS inh: 2; CAL PDZ FP-2: 0

How did COc1ccc(F)cc1C(=O)C1CCCN(Cc2ccc(O)cc2)C1 (configuration not stated) do in these assays?
S100A4 inh HTS: -10; DENV2 CPE rescue: 0; SIRT5 inh: 17*; ERAP1 HTS inh: 2; CAL PDZ FP-2: 0

What do the screens show for `COc1ccc(-c2ccc3c(c2)CN(C(=O)NC2CCCCC2)Cc2cnnn2-3)cc1`?
S100A4 inh HTS: -4; DENV2 CPE rescue: 24*; SIRT5 inh: -1; ERAP1 HTS inh: 11

Results for OCCNCCc1c[nH]c2ccc(OCc3ccccc3)cc12 ?
S100A4 inh HTS: -3; CAL PDZ FP-1: -6; DENV2 CPE rescue: -1; SIRT5 inh: 20*; ERAP1 HTS inh: -2; CAL PDZ FP-2: 0

How did CNc1ccc2nc3ccccc3[n+](C)c2c1 do in these assays?
S100A4 inh HTS: active; CAL PDZ FP-1: 27; DENV2 CPE rescue: 2; SIRT5 inh: 6; ERAP1 HTS inh: 5; CAL PDZ FP-2: 13

How did O=C(Nc1ccc(C(F)(F)F)cc1)OC1CN2CCC1CC2 (configuration not stated) do in these assays?
S100A4 inh HTS: -4; CAL PDZ FP-1: -4; DENV2 CPE rescue: 39*; SIRT5 inh: -3; CAL PDZ FP-2: 0

What do the screens show for `COC(=O)[C@@H]1[C@@H](CO)[C@@H]2Cn3c(ccc(/C=C/c4ccccc4)c3=O)[C@H]1N2C(=O)C1CC1`?
S100A4 inh HTS: 3; DENV2 CPE rescue: -5; SIRT5 inh: -103; ERAP1 HTS inh: -2

How did Cc1cc(OC(C)C(=O)NCc2ccncc2)c2c3c(c(=O)oc2c1)CCCC3 (configuration not stated) do in these assays?
S100A4 inh HTS: -2; CAL PDZ FP-1: -1; DENV2 CPE rescue: -3; SIRT5 inh: -5; ERAP1 HTS inh: 0; CAL PDZ FP-2: -3

Results for Cn1cccc1CNCCc1ccc(F)cc1 ?
S100A4 inh HTS: -2; CAL PDZ FP-1: -1; SIRT5 inh: 8; ERAP1 HTS inh: -2; CAL PDZ FP-2: 0

What do the screens show for `Cc1ccc(N2Cc3ccccc3C2=N)cc1[N+](=O)[O-]`?
S100A4 inh HTS: 8; CAL PDZ FP-1: -5; SIRT5 inh: 26*; ERAP1 HTS inh: -3; CAL PDZ FP-2: -2

What do the screens show for `OCCNc1c2c(nc3ccccc13)CCCC2`?
CAL PDZ FP-1: -1; CAL PDZ FP-2: -2

What do the screens show for `C[C@]12CC[C@@H](O)CC1=CCC1C2CC[C@@]2(C)C1C[C@@H](F)[C@H]2O` (some centres not stated)?
S100A4 inh HTS: 5; CAL PDZ FP-1: -5; DENV2 CPE rescue: 33*; ERAP1 HTS inh: 0; CAL PDZ FP-2: 1

How did ClC1=C(Cl)C2(Cl)C3C(Cl)C=CC3C1(Cl)C2(Cl)Cl (configuration not stated) do in these assays?
S100A4 inh HTS: -2; CAL PDZ FP-1: -5; DENV2 CPE rescue: 28*; ERAP1 HTS inh: 3; CAL PDZ FP-2: 0
